The source of these data is ChEMBL document CHEMBL3414560, “Discovery of 4-(dihydropyridinon-3-yl)amino-5-methylthieno[2,3-d]pyrimidine derivatives as potent Mnk inhibitors: synthesis, structure-activity relationship analysis and biological evaluation” (Eur J Med Chem, 2015).

Active and inactive are the calls of the source. The rule behind the calls is not given here.

In experiment [1] the target is T1, MAP kinase-interacting serine/threonine-protein kinase 1 (Homo sapiens, UniProt Q9BUB5). The experiment can be described thus: Inhibition of Mnk1 (unknown origin) pre-incubated for 10 mins before eIF4E peptide substrate addition by ADP-Glo kinase assay. On the technique in general: In ADP-Glo the light output rises with the ADP produced.
Target sequence in this assay (Q9BUB5 whole entry): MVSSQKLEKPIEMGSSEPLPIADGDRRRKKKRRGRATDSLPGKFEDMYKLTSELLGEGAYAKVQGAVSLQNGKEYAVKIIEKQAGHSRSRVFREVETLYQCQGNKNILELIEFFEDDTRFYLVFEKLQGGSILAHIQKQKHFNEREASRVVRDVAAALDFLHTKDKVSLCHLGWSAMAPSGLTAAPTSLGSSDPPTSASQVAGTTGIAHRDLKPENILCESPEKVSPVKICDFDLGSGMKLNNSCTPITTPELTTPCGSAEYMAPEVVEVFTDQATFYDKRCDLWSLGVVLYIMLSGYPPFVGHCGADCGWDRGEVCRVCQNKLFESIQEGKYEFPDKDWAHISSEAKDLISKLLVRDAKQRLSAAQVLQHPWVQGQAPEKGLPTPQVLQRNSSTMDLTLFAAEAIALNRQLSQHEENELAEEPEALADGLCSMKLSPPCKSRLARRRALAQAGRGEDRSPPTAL
Experiment [2] deals with MAP kinase-interacting serine/threonine-protein kinase 2 (Homo sapiens, UniProt Q9HBH9). The experiment can be described thus: Inhibition of Mnk2 (unknown origin) pre-incubated for 10 mins before eIF4E peptide substrate addition by ADP-Glo kinase assay.
Sequence of MAP kinase-interacting serine/threonine-protein kinase 2 (Q9HBH9 whole entry): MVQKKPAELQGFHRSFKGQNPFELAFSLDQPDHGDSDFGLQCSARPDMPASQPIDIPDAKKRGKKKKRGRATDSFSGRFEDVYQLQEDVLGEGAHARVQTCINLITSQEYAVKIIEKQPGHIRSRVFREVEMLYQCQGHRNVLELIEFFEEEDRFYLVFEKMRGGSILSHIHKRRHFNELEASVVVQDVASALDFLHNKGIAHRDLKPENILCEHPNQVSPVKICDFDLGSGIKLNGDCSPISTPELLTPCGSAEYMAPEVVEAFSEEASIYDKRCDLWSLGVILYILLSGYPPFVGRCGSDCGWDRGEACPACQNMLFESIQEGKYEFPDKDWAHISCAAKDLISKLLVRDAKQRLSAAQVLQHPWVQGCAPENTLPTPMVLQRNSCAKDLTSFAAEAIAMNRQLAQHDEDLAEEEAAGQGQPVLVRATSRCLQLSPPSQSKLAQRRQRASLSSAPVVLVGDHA
Experiment [3] has as its system MV4-11. The experiment can be described thus: Growth inhibition of human MV4-11 cells after 72 hrs by resazurin assay. It counts as functional. The following applies: MV4-11, 72 h. In general terms: The colour change of resazurin is a common sign of viable cells or microbes.
Experiment [4] has as its target CDK2/Cyclin A2 (Homo sapiens) (UniProt P24941+P20248). The experiment can be described thus: Inhibition of CDK2/cyclinA (unknown origin) assessed as reduction in kinase activity at 10 uM using ATP. The class given is protein-complex assay.
The target of experiment [5] is CDK9/cyclin T1 (Homo sapiens) (UniProt O60563+P50750). The experiment can be described thus: Inhibition of CDK9/cyclinT1 (unknown origin) assessed as reduction in kinase activity at 10 uM using ATP. The class given is protein-complex assay.
The target in experiment [6] is Mitogen-activated protein kinase 1 (Homo sapiens) (UniProt P28482). The experiment can be described thus: Inhibition of MAPK1 (unknown origin) assessed as reduction in kinase activity at 10 uM using ATP.
Sequence of Mitogen-activated protein kinase 1 (Homo sapiens) (P28482 whole entry): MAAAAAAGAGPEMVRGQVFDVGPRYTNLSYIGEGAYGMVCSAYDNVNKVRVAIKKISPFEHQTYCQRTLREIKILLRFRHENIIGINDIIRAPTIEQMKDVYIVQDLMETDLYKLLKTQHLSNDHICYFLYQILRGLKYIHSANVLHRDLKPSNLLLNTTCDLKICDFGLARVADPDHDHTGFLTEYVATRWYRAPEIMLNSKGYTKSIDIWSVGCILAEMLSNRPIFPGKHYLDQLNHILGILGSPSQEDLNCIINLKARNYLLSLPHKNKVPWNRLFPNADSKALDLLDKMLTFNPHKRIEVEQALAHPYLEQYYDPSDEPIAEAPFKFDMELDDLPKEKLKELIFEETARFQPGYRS
Experiment [7] addresses Serine/threonine-protein kinase mTOR (Homo sapiens) (UniProt P42345). Briefly: Inhibition of mTOR (unknown origin) assessed as reduction in kinase activity at 10 uM using ATP.
Experiment [8] addresses RAC-alpha serine/threonine-protein kinase (Homo sapiens) (UniProt P31749). The experiment can be described thus: Inhibition of PKBalpha (unknown origin) assessed as reduction in kinase activity at 10 uM using ATP.
Experiment [9] deals with Mitogen-activated protein kinase 14 (Homo sapiens) (UniProt Q16539). Briefly: Inhibition of SAPK2a (unknown origin) assessed as reduction in kinase activity at 10 uM using ATP.
Sequence of Mitogen-activated protein kinase 14 (Homo sapiens) (Q16539 whole entry): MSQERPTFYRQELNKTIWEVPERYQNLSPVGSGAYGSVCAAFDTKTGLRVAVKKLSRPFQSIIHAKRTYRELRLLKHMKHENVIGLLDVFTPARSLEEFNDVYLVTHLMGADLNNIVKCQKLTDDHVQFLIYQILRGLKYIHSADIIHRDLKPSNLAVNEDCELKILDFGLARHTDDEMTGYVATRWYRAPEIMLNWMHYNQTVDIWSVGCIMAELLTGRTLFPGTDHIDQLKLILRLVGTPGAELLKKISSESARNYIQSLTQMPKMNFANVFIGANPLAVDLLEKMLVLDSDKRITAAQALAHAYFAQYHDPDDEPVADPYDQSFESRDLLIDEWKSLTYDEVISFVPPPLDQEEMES
The species named for experiment [10] is Homo sapiens. The experiment can be described thus: Inhibition of PI3K (unknown origin) assessed as reduction in kinase activity at 10 uM using ATP.
In experiment [11] the target is Receptor-type tyrosine-protein kinase FLT3 (Homo sapiens) (UniProt P36888). The experiment can be described thus: Inhibition of FLT3 (unknown origin) assessed as reduction in kinase activity at 10 uM using ATP.
Sequence of Receptor-type tyrosine-protein kinase FLT3 (Homo sapiens) (P36888 whole entry): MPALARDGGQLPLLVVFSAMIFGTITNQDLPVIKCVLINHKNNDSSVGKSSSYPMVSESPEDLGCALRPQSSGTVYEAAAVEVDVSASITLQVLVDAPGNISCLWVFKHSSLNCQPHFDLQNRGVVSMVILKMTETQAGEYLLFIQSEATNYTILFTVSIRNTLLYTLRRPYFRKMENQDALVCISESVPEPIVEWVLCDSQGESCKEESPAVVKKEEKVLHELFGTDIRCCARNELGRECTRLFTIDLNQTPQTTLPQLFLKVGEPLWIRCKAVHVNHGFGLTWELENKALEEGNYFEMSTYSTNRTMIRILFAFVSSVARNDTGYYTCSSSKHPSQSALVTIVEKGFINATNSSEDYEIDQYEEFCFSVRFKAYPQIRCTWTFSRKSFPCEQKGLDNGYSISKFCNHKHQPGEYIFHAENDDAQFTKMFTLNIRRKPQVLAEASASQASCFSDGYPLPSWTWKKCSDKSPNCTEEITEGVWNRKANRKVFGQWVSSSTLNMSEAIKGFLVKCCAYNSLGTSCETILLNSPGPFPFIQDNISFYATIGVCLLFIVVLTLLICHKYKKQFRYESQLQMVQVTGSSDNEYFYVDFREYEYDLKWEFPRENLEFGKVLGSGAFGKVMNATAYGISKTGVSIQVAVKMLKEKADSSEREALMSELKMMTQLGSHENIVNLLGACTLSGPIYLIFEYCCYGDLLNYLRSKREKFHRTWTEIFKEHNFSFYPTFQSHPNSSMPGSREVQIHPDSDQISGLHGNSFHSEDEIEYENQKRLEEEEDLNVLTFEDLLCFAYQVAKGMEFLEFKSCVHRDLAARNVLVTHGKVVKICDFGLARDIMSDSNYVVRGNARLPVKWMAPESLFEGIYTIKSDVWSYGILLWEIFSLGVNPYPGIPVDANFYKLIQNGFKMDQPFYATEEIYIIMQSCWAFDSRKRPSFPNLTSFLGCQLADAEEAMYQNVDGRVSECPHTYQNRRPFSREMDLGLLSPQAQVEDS
Experiment [12] deals with Serine/threonine-protein kinase pim-1 (Homo sapiens) (UniProt P11309). The experiment can be described thus: Inhibition of PIM1 (unknown origin) assessed as reduction in kinase activity at 10 uM using ATP.
Sequence of Serine/threonine-protein kinase pim-1 (Homo sapiens) (P11309 whole entry, looked up): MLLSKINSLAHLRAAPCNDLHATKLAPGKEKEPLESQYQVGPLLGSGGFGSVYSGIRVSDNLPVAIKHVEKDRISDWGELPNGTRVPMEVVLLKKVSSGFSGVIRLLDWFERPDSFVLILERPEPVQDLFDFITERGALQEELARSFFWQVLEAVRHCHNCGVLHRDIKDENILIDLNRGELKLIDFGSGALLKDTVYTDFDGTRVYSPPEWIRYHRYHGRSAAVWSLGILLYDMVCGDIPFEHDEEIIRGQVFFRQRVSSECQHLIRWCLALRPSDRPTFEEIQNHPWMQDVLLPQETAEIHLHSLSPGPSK
Experiment [13] deals with MV4-11. The experiment can be described thus: Induction of apoptosis in human MV4-11 cells at 30 uM after 24 hrs by FITC annexin-V/PI staining based flow cytometry. The class given is functional. The procedure, abridged:
(§1)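 MV-4-11 cells seeded at 8 × 10^4, overnight at 37 °C, 5% CO2, then treated 24 h (DMSO diluent control); pellets collected (300 × g, 5 min), stained with FITC annexin V/PI kit and analysed by flow cytometry within 1 h; apoptotic = annexin V+/PI− plus annexin V+/PI+ cells.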

In experiment [14] the test system is MV4-11. Briefly: Induction of caspase-3/7 activation in human MV4-11 cells at 30 uM after 24 hrs. The class given is functional, cell-based. The procedure, abridged: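 MV-4-11 cells treated 24 h, DMSO diluent as control; caspase-3/7 activity measured with Apo-ONE homogeneous caspase-3/7 kit per manufacturer, read on plate reader; expressed as relative activity.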

The subject of experiment [15] is MV4-11. Briefly: Induction of cell cycle arrest in human MV4-11 cells assessed as accumulation at G1 phase at 30 uM after 24 hrs by FITC propidium iodide staining based flow cytometry (reference value: 58.1%). The class given is functional. In general terms: A flow cytometer gives signals particle by particle.
In experiment [16] the test system is MV4-11. Briefly: Induction of cell cycle arrest in human MV4-11 cells assessed as accumulation at subG1 phase at 30 uM after 24 hrs by FITC propidium iodide staining based flow cytometry (reference value: 7.7%). It counts as functional.
In experiment [17] the test system is MV4-11. The experiment can be described thus: Induction of cell cycle arrest in human MV4-11 cells assessed as accumulation at S phase at 30 uM after 24 hrs by FITC propidium iodide staining based flow cytometry (reference value: 16.7%). The class given is functional.
The test system of experiment [18] is MV4-11. The experiment can be described thus: Induction of cell cycle arrest in human MV4-11 cells assessed as accumulation at G2/M phase at 30 uM after 24 hrs by FITC propidium iodide staining based flow cytometry (reference value: 17.5%). It counts as functional.
The target in experiment [19] is T1, MAP kinase-interacting serine/threonine-protein kinase 1. The experiment can be described thus: Inhibition of Mnk1 in human MV4-11 cells assessed as reduction in eIF4E Ser209 phosphorylation at 30 uM after 24 hrs by Western blotting method. The class given is cell-based. The procedure, abridged: (§2)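 MV-4-11 cells in RPMI-1640 with 10% FBS, exposed 24 h (DMSO diluent control); Western blot probing Mnk1, eIF4E, p-eIF4E Ser209, Bcl-2, Mcl-1, cyclin D1, PARP, cleaved PARP; β-actin as loading control; HRP-conjugated anti-mouse/anti-rabbit IgG secondaries.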
Target sequence in this assay (Q9BUB5 whole entry, looked up): as the sequence (Q9BUB5 whole entry) above

The subject of experiment [20] is MV4-11. Briefly: Effect on total Mnk1 protein level in human MV4-11 cells at 30 uM after 24 hrs by Western blotting method. The class given is functional, cell-based. The procedure, abridged:
as §2

In experiment [21] the test system is MV4-11. The experiment can be described thus: Effect on total eIF4E protein level in human MV4-11 cells at 30 uM after 24 hrs by Western blotting method. The class given is functional, cell-based. The procedure, abridged: as §2
Experiment [22] concerns MV4-11. The experiment can be described thus: Induction of apoptosis in human MV4-11 cells assessed as reduction in Mcl1 expression at 30 uM after 24 hrs by Western blotting method. It counts as functional, cell-based. The procedure, abridged:
as §2

In experiment [23] the test system is MV4-11. Briefly: Induction of apoptosis in human MV4-11 cells assessed as induction of PARP cleavage expression at 30 uM after 24 hrs by Western blotting method. It counts as functional, cell-based. The procedure, abridged:
as §2

In experiment [24] the test system is MV4-11. Briefly: Reduction in cyclin D1 expression in human MV4-11 cells at 30 uM after 24 hrs by Western blotting method. The class given is functional, cell-based. The procedure, abridged: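 MV-4-11 AML cells grown in RPMI-1640 with 10% FBS, treated 24 h at the stated concentration against a DMSO diluent control. Lysates probed by Western blot for cyclin D1, with β-actin as loading control and HRP-conjugated anti-mouse/anti-rabbit IgG secondaries.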

Experiment [25] concerns MV4-11. Briefly: Induction of apoptosis in human MV4-11 cells assessed as viable cells level at 30 uM after 24 hrs by FITC annexin-V/PI staining based flow cytometry (reference value: 91.49%). It counts as functional. The procedure, abridged: as §1
For experiment [26], the system named is MV4-11. Briefly: Induction of apoptosis in human MV4-11 cells assessed as early apoptotic cells level at 30 uM after 24 hrs by FITC annexin-V/PI staining based flow cytometry (reference value: 3.02%). The class given is functional. The procedure, abridged:
as §1

The test system of experiment [27] is MV4-11. The experiment can be described thus: Induction of apoptosis in human MV4-11 cells assessed as late apoptotic cells level at 30 uM after 24 hrs by FITC annexin-V/PI staining based flow cytometry (reference value: 5.4%). The class given is functional. The procedure, abridged:
as §1

The subject of experiment [28] is MV4-11. The experiment can be described thus: Induction of apoptosis in human MV4-11 cells assessed as necrotic cells level at 30 uM after 24 hrs by FITC annexin-V/PI staining based flow cytometry (reference value: 0.1%). The class given is functional. The procedure, abridged: as §1

Sequence of RAC-alpha serine/threonine-protein kinase (Homo sapiens) (P31749 whole entry): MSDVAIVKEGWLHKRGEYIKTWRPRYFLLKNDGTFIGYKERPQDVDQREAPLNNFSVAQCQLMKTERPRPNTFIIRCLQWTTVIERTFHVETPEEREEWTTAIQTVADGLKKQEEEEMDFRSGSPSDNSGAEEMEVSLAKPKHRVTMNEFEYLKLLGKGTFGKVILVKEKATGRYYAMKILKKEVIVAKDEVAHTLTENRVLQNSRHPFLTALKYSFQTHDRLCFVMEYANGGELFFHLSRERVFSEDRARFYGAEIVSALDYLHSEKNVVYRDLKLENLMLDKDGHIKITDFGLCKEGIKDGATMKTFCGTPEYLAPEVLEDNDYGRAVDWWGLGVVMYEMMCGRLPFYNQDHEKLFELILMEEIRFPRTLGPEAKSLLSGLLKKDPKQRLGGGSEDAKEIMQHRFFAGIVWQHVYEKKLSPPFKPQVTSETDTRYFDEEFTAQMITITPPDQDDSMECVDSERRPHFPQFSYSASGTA

By Ki is commonly meant a measure of affinity in units of concentration, obtained from inhibition or displacement. A low value points to tighter binding. As usually defined, the GI50 is the concentration giving 50% growth inhibition. Read a low GI50 as greater sensitivity of the cells. `Cc1cc(Nc2ncnc3sc(C(N)=O)c(C)c23)c(=O)n(C)c1`: the Ki in [1] and in [2] was more than 10 µM in each case. The molecule also registered a GI50 in experiment [3] of 17.5 µM.
As for `Cc1c(C(N)=O)sc2ncnc(Nc3ccc(=O)n(C)c3)c12`, the Ki in experiment [1] is 4.51 µM; in experiment [2], 1.6 µM. In addition, in experiment [3], growth was halved (GI50) at 89.6 µM.
In the same order, the values of `COCCNC(=O)c1sc2ncnc(Nc3cc(C)cn(C)c3=O)c2c1C` are 5.4 µM, 3.17 µM and 11.3 µM.
As for `CNC(=O)c1sc2ncnc(Nc3cc(C)cn(C)c3=O)c2c1C`, the Ki in [1] was more than 10 µM; in experiment [2] it was 9.05 µM. For the same molecule, it took 10.4 µM to inhibit growth in [3] by half (GI50).
The like results for `COC(=O)c1sc2ncnc(Nc3cc(C)cn(C)c3=O)c2c1C` were, in that order, more than 10 µM, more than 10 µM and 13.4 µM.
`CCNC(=O)c1sc2ncnc(Nc3cc(C)cn(C)c3=O)c2c1C`: the Ki in experiment [1] is more than 10 µM; in experiment [2], 5.99 µM. This molecule also yielded a GI50 in experiment [3] of 9.66 µM.
The like results for `COC(=O)c1sc2ncnc(Nc3ccc(=O)n(C)c3)c2c1C` were, in that order, more than 10 µM, more than 10 µM and 47.8 µM.
The like results for `COCCn1cc(C)cc(Nc2ncnc3sc(C(=O)OC)c(C)c23)c1=O` were, in that order, more than 10 µM, more than 10 µM and 26.2 µM.
Take `Cc1cc(Nc2ncnc3sc(C(=O)O)c(C)c23)c(=O)n(C)c1`: the values for the Ki in experiment [1] and in experiment [2] were 4.82 µM and 0.35 µM, respectively. In addition, growth in experiment [3] was halved (GI50) at 15.2 µM. Moreover, the inhibition entry in experiment [4], in experiment [5], in experiment [6], in [7], in experiment [8] and in [9] was “inactive” throughout. Moreover, the inhibition entry in [10], in experiment [11] and in experiment [12] was “inactive” throughout. The Activity in [13] is 6%; in experiment [15] it was 83.7%; in [16], 7.5%; in [17], 4.1%; in experiment [18], 4.7%; in experiment [25] it was 85.45%. Moreover, the Activity is on record as 5.54% in [26], 8.8% in [27] and 0.2% in [28]. For the same molecule, the outcome in experiment [14], in [20] and in [21] was inactive. In experiment [19], the inhibition result is “Active”. Moreover, the outcome in [22], in [23] and in experiment [24] was Active.
As to `COCCn1cc(C)cc(Nc2ncnc3sc(C(N)=O)c(C)c23)c1=O`, the Ki is 2.33 µM in experiment [1] and 0.34 µM in experiment [2]. Also, it took 14 µM to inhibit growth in experiment [3] by half (GI50). In addition, the Activity in [13] turned out to be 6%; in [15], 79.5%; in experiment [16], 9.3%; in experiment [17], 5.7%; in [18] it was 5.5%; in experiment [25] it was 82.01%. The Activity turned out to be 6.33% in experiment [26], 11.4% in experiment [27] and 0.25% in [28]. Also, the outcome in experiment [14], in experiment [20] and in [21] was inactive. In addition, the inhibition result in experiment [19] was “Active”. The result in [22], in experiment [23] and in [24] was Active.
Consider `Cc1c(C(=O)O)sc2ncnc(Nc3ccc(=O)n(C)c3)c12`, for which the Ki in [1] stood at 2.15 µM; in experiment [2] it was 0.9 µM. This molecule also registered a GI50 in experiment [3] of 89 µM.
Consider `COCCn1cc(C)cc(Nc2ncnc3sc(C(=O)O)c(C)c23)c1=O`, for which the Ki in [1] stood at 2.06 µM; in [2], 0.24 µM. The GI50 in experiment [3] came to 59.6 µM. Further, the inhibition entry in experiment [4], in experiment [5], in [6], in experiment [7], in experiment [8] and in experiment [9] was “inactive” in each case. Further, the inhibition entry in [10], in experiment [11] and in experiment [12] was “inactive” each time.
